In this series the test system is CCOC(=O)C1=C[C@@H](OC(CC)CC)[C@H](NC(C)=O)[C@@H](N)C1. In words: Activity of human MDR1-mediated drug permeability expressed in pig LLC-PK1 cells. The series is classed as cell-based. The procedure, abridged:
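P-gp-transfected LLC-PK1 monolayers; 14C-labelled substrate (0.1 to 10 mM) plus Lucifer yellow added to the apical or basolateral donor side, ± elacridar 1 μM; 37°C, 5% CO2; acceptor sampled at 30 min and 1, 2, 3 h and counted by scintillation; Pe from the 3 h point, not corrected for marker flux; B-to-A/A-to-B ratio; three inserts per condition, mean.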

Here are results for one substance from ChEMBL document CHEMBL1687750, “Nonclinical pharmacokinetics of oseltamivir and oseltamivir carboxylate in the central nervous system” (Antimicrob Agents Chemother, 2009).

Broadly, the Km is the concentration of substrate that gives half-maximal velocity. One may read the Vmax as the rate approached at saturating substrate.

As to “ATP-dependent translocase ABCB1 (Homo sapiens)”, the Km was determined as 4.2 mM and the Vmax stood at 0.000534 µmol/min.
